Source: ChEMBL document CHEMBL3826885, “Similarities and differences in affinity and binding modes of tricyclic pyrimido- and pyrazinoxanthines at human and rat adenosine receptors” (Bioorg Med Chem, 2016)
Converted amounts (≈) assume the structure as drawn.

How the values were obtained:
[1] = molecular target: Adenosine receptor A2a (Rattus norvegicus) (UniProt P30543); assay: Displacement of [3H]MSX2 from Adenosine receptor A2a in rat brain striatal membranes at 10 uM; format: cell membranes; settings: Membrane
How it was run: (§1)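 Native rat receptors: A1 in brain cortical membranes with [3H]CCPA, A2A in brain striatal membranes, from frozen unstripped rat brains. Compounds were first screened at a single high concentration in three independent experiments. Active compounds then had full inhibition curves over at least 3 orders of magnitude of concentration.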

Adenosine receptor A3 [2] = molecular target: T1, Adenosine receptor A3 (Homo sapiens, UniProt P0DMS8); assay: Displacement of [3H]PSB-11 from recombinant human adenosine receptor A3 expressed in CHO cell membranes
T1 sequence (P0DMS8 whole entry): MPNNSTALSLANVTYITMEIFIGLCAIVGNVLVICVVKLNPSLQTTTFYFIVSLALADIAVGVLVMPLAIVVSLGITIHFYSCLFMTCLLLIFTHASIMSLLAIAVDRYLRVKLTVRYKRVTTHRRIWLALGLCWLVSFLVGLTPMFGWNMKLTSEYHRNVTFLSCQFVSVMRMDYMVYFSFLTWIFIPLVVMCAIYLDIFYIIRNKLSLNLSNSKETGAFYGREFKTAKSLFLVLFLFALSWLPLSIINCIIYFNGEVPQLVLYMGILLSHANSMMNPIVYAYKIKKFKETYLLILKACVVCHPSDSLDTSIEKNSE

Adenosine receptor A1 [3] = molecular target: T2, Adenosine receptor A1 (Rattus norvegicus, UniProt P25099); assay: Displacement of [3H]CCPA from adenosine receptor A1 in rat brain cortical membranes; format: cell membranes
T2 sequence (P25099 whole entry): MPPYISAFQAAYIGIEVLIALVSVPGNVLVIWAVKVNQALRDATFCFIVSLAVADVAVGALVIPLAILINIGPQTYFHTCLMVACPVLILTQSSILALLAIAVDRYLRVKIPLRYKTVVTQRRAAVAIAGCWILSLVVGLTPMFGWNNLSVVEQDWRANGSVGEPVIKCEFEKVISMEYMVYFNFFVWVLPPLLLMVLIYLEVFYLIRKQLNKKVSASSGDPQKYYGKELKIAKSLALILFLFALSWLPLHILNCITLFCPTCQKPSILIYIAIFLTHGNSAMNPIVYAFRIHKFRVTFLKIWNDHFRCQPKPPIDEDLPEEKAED
How it was run: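 Native rat receptors: A1 in brain cortical membranes with [3H]CCPA, A2A in brain striatal membranes, from frozen unstripped rat brains. Compounds were first screened at a single high concentration in three independent experiments.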

[4] = molecular target: T3, Adenosine receptor A3 (Homo sapiens) (UniProt P0DMS8); assay: Displacement of [3H]PSB11 from recombinant human adenosine receptor A3 expressed in CHO cell membranes at 1 uM
T3 sequence (whole entry): T1 sequence (P0DMS8 whole entry)
How it was run: (§2)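 Membranes came from CHO cells expressing recombinant receptors (human A1, A2A, A2B, A3; rat A2B, A3). Radioligands were [3H]CCPA for A1 and [3H]PSB-11 or [3H]NECA for A3. A single high concentration was screened first, in three experiments for A1/A2A and two for A2B/A3. Full inhibition curves spanning at least 3 log units were run for potent compounds.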

[5] = molecular target: T4, Adenosine receptor A1 (Rattus norvegicus) (UniProt P25099); assay: Displacement of [3H]CCPA from adenosine receptor A1 in rat brain cortical membranes at 10 uM; format: cell membranes; how it was run: as §1
T4 sequence (whole entry): T2 sequence (P25099 whole entry)

Adenosine receptor A2b [6] = molecular target: T5, Adenosine receptor A2b (Homo sapiens, UniProt P29275); assay: Displacement of [3H]PSB-603 from recombinant human adenosine receptor A2b expressed in CHO cell membranes
T5 sequence (P29275 whole entry): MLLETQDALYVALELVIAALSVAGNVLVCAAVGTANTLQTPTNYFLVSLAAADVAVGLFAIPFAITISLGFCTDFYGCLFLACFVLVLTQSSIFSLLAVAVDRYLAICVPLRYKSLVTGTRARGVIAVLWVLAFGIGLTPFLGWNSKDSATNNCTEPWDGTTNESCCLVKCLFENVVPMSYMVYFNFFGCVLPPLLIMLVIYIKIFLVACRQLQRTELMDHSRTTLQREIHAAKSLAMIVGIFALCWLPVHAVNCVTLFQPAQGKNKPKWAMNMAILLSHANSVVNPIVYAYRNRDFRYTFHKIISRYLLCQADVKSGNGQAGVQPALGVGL
How it was run: (§3)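 Membranes came from CHO cells expressing recombinant receptors (human A1, A2A, A2B, A3; rat A2B, A3). Radioligands were [3H]CCPA for A1 and [3H]PSB-11 or [3H]NECA for A3. A single high concentration was screened first, in three experiments for A1/A2A and two for A2B/A3.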

Adenosine receptor A2a [7] = molecular target: Adenosine receptor A2a (Rattus norvegicus, UniProt P30543); assay: Displacement of [3H]MSX2 from adenosine receptor A2a in rat brain striatal membranes; format: cell membranes, Membrane; how it was run: as §1
[8] = Solubility of compound in water at 20 degC by UV-spectroscopic analysis; format: physicochemical
How it was run: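 Suspensions were boiled 5 min, left overnight at 20 °C, and filtered. Filtrates were diluted 10-80-fold in MeOH and read by UV in MeOH/H2O (90% v/v). Concentration came from standard curves of seven concentrations from 10^-3 to 10^-1 mg/mL, using linear regression of two neighbouring points and multiplying by the dilution.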

Adenosine receptor A2a [9] = molecular target: T6, Adenosine receptor A2a (Homo sapiens, UniProt P29274); assay: Displacement of [3H]MSX2 from recombinant human adenosine receptor A2a expressed in CHO cell membranes; how it was run: as §2
Adenosine receptor A1 [10] = molecular target: T7, Adenosine receptor A1 (Homo sapiens, UniProt P30542); assay: Displacement of [3H]CCPA from recombinant human adenosine receptor A1 expressed in CHO cell membranes; how it was run: as §2
T7 sequence (P30542 whole entry): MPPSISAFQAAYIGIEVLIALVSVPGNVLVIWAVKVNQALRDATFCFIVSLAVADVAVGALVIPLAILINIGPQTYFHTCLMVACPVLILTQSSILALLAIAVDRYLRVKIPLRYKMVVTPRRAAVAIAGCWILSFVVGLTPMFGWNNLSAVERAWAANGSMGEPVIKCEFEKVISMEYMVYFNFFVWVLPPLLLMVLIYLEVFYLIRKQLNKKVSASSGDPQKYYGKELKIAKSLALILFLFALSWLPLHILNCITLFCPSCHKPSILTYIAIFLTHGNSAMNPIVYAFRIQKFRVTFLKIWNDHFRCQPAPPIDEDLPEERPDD

[11] = molecular target: T8, Adenosine receptor A1 (Homo sapiens) (UniProt P30542); assay: Displacement of [3H]CCPA from recombinant human adenosine receptor A1 expressed in CHO cell membranes at 1 uM; how it was run: as §2
T8 sequence (whole entry): T7 sequence (P30542 whole entry)

Adenosine receptor A2a [12] = molecular target: T6, Adenosine receptor A2a; assay: Displacement of [3H]MSX2 from recombinant human adenosine receptor A2a expressed in CHO cell membranes at 1 uM; how it was run: as §2
[13] = molecular target: T4, Adenosine receptor A1 (Rattus norvegicus); assay: Displacement of [3H]CCPA from adenosine receptor A1 in rat brain cortical membranes at 1 uM; format: cell membranes; how it was run: as §1
[14] = molecular target: T9, Adenosine receptor A2b (Homo sapiens) (UniProt P29275); assay: Displacement of [3H]PSB-603 from recombinant human adenosine receptor A2b expressed in CHO cell membranes at 1 uM; how it was run: as §2
T9 sequence (whole entry): T5 sequence (P29275 whole entry)

Adenosine receptor A3 [15] = molecular target: T10, Adenosine receptor A3 (Rattus norvegicus, UniProt P28647); assay: Displacement of [3H]NECA from recombinant rat adenosine receptor A3 expressed in CHO cell membranes; how it was run: as §3
T10 sequence (P28647 whole entry): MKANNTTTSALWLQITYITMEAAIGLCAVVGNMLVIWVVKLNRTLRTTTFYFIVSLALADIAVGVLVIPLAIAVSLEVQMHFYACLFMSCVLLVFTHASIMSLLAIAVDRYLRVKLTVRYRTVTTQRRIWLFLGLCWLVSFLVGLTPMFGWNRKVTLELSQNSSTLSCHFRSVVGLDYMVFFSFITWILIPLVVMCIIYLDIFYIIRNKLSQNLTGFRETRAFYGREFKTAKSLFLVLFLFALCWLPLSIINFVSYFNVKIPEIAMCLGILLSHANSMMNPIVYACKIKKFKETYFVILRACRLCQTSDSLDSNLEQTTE

[16] = molecular target: T11, Adenosine receptor A2b (Rattus norvegicus) (UniProt P29276); assay: Displacement of [3H]PSB-603 from recombinant rat adenosine receptor A2b expressed in CHO cell membranes at 1 uM; how it was run: as §2
T11 sequence (whole entry): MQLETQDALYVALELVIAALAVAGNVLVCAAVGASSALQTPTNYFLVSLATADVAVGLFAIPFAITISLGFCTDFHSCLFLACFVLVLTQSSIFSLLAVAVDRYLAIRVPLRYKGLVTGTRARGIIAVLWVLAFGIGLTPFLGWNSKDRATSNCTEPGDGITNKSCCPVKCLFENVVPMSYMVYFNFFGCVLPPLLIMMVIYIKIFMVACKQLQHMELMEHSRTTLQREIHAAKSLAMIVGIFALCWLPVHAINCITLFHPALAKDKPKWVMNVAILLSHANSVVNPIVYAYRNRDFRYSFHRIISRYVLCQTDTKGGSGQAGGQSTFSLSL

[17] = molecular target: Adenosine receptor A2a (Rattus norvegicus) (UniProt P30543); assay: Displacement of [3H]MSX2 from Adenosine receptor A2a in rat brain striatal membranes at 1 uM; format: cell membranes; settings: Membrane; how it was run: as §1
[18] = molecular target: T12, Adenosine receptor A3 (Rattus norvegicus) (UniProt P28647); assay: Displacement of [3H]NECA from recombinant rat adenosine receptor A3 expressed in CHO cell membranes at 1 uM; how it was run: as §2
T12 sequence (whole entry): T10 sequence (P28647 whole entry)

Adenosine receptor A2b [19] = molecular target: T13, Adenosine receptor A2b (Rattus norvegicus, UniProt P29276); assay: Displacement of [3H]PSB-603 from recombinant rat adenosine receptor A2b expressed in CHO cell membranes; how it was run: as §3
T13 sequence (P29276 whole entry): T11 sequence (whole entry)

Adenosine receptor A2a [20] = molecular target: T6, Adenosine receptor A2a; assay: Antagonist activity at human adenosine receptor A2a expressed in CHO cell membranes assessed as inhibition of NECA-induced cAMP accumulation incubated for 15 mins in presence of [3H]cAMP by liquid scintillation counting; format: functional
How it was run: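 Stably transfected CHO cells (human A2A or A2B) grown in DMEM-F12 with 10% FCS at 37 °C, 5% CO2. The cells were seeded at 200,000/well, washed after 24 h and held 2 h in HBSS (pH 7.3) with 1 U/ml adenosine deaminase. Ro20-1724 was added to 40 µM final for 15 min, then NECA dilutions ± one fixed test concentration in 2.5% DMSO, in duplicate.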

T6 sequence (P29274 whole entry): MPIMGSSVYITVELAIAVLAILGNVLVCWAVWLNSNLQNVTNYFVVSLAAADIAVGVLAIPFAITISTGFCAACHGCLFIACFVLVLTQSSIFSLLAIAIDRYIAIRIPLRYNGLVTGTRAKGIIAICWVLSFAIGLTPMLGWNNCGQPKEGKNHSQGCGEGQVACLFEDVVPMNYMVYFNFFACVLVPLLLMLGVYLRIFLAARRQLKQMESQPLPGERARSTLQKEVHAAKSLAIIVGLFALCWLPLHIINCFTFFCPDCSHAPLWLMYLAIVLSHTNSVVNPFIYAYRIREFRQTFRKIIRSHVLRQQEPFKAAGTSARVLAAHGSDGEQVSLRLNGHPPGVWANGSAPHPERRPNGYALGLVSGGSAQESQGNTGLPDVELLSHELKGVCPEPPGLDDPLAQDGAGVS
Chain of Adenosine receptor A2a (Rattus norvegicus) (P30543 whole entry): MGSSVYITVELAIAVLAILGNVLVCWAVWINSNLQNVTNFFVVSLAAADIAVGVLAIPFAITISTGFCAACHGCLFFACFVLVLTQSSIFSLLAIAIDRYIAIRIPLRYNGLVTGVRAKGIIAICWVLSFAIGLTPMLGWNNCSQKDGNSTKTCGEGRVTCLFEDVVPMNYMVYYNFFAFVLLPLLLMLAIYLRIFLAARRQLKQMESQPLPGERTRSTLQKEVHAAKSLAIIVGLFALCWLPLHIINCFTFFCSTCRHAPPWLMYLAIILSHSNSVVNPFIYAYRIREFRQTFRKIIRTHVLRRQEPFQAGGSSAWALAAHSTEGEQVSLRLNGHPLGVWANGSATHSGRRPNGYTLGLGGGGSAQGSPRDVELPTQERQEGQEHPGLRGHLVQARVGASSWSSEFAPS
Chain of Adenosine receptor A2a (Rattus norvegicus, UniProt P30543) (P30543 whole entry): as above

| SMILES | Ki (Adenosine receptor A3 [2]) [nM] | Ki (Adenosine receptor A1 [3]) [nM] | inhibition [4] [%] | Ki (Adenosine receptor A2b [6]) [nM] | Ki (Adenosine receptor A2a [7]) [µM] | solubility [8] [µg/mL] | inhibition [13] [%] | inhibition [14] [%] | inhibition [17] [%] | also measured |
| --- | --- | --- | --- | --- | --- | --- | --- | --- | --- | --- |
| Cn1c(=O)c2c(nc3n2CCN(CCc2ccc(O)cc2)C3)n(C)c1=O | > 1000 | > 1000 | 3 | > 1000 | > 10 |  |  |  |  | inhibition [1]: 35%; inhibition ([5]; 1 uM, in the assay text read “at 1 uM” for “at 10 uM”): 4% |
| COc1ccc(N2CCCn3c2nc2c3c(=O)n(C)c(=O)n2C)cc1 |  |  |  |  |  | 51 (≈ 149 µM) |  |  |  |  |
| CCCCn1c(=O)c2c(nc3n2CCCN3c2ccc(OCCN(C)C)cc2)n(CCCC)c1=O | > 1000 | 56 | 38 | > 1000 | 1.05 | 255 (≈ 528 µM) | 72 | 40 | 47 | Ki (Adenosine receptor A2a [9]): 1030 nM; Ki (Adenosine receptor A1 [10]): 539 nM; inhibition [11]: 43%; inhibition (Adenosine receptor A2a [12]): 52%; Ki (Adenosine receptor A3 [15]): > 1000 nM; inhibition [16]: 9%; inhibition [18]: 15%; Ki (Adenosine receptor A2b [19]): > 1000 nM |
| COc1ccc(CCN2CCCn3c2nc2c3c(=O)n(C)c(=O)n2C)cc1 |  |  |  |  |  | 63 (≈ 171 µM) |  |  |  |  |
| Cn1c(=O)c2c(nc3n2CCN(CCc2ccc(OCCN4CCOCC4)cc2)C3)n(C)c1=O | > 1000 | > 10000 | 3 | > 1000 | 11.5 |  |  | 4 |  | inhibition ([5]; 10 uM): 22% |
| CCN(CC)CCOc1ccc(CCN2CCn3c(nc4c3c(=O)n(C)c(=O)n4C)C2)cc1 | > 1000 | > 10000 | 0 | > 1000 | 7.85 |  |  | 19 |  | inhibition ([5]; 10 uM): 42% |
| Cn1c(=O)c2c(nc3n2CCCN3CCc2ccc(O)cc2)n(C)c1=O |  |  |  |  |  |  |  |  |  | Kb (Adenosine receptor A2a [20]): 2220 nM |
| CCCn1c(=O)c2c(nc3n2CCCN3c2ccc(OCCN3CCCC3)cc2)n(CCC)c1=O | > 1000 | 175 | 20 | > 1000 | > 1 |  | 53 | 10 | 28 | Ki (Adenosine receptor A2a [9]): 2380 nM; Ki (Adenosine receptor A1 [10]): 1990 nM; inhibition [11]: 22%; inhibition (Adenosine receptor A2a [12]): 10%; Ki (Adenosine receptor A3 [15]): > 1000 nM; inhibition [16]: 4%; inhibition [18]: 10%; Ki (Adenosine receptor A2b [19]): > 1000 nM |
| CCCn1c(=O)c2c(nc3n2CCCN3c2ccc(OCCN(CC)CC)cc2)n(CCC)c1=O | > 1000 | 567 | 20 | > 1000 | 1.79 | 260 (≈ 539 µM) | 30 | 22 | 51 |  |
